According to ChEMBL document CHEMBL1154647, “Synthesis, spectral characterization and biological evaluation of phosphorylated derivatives of galanthamine” (Eur J Med Chem, 2010):
In brackets after ≈: the same amount, converted by molar mass.

Experiments:
[1] = tested on: Escherichia coli; assay: Antibacterial activity against Escherichia coli at 1 mg/mL after 18 hrs by disc diffusion assay; assay type: functional; details: read-out: IZ
Method in brief: (§1)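 Bacteria were grown in nutrient broth at 37 °C for 18 h on a rotary shaker at 150 rpm. Compounds were dissolved in DMF. Nutrient agar plates were dried at 35–36 °C for about 30 min, and test strains were spread on the surface. Discs were applied, and plates were inverted and incubated at 37 °C. A DMF blank was run.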

[2] = Inhibition of superoxide dismutase in Wistar rat brain; assay type: tissue-based
[3] = tested on: Brain; assay: Antioxidant activity in Wistar rat brain assessed as inhibition of lipid peroxidation; assay type: functional, tissue-based
[4] = tested on: Brain; assay: Antioxidant activity in Wistar rat brain assessed as lipid peroxidation; assay type: functional, tissue-based
[5] = tested on: Staphylococcus aureus; assay: Antibacterial activity against Staphylococcus aureus after 18 hrs; assay type: functional
[6] = tested on: Bacillus subtilis; assay: Antibacterial activity against Bacillus subtilis at 2 mg/mL after 18 hrs by disc diffusion assay; assay type: functional; details: read-out: IZ; method in brief: as §1
[7] = tested on: Klebsiella pneumoniae; assay: Antibacterial activity against Klebsiella pneumoniae at 2 mg/mL after 18 hrs by disc diffusion assay; assay type: functional; details: read-out: IZ; method in brief: as §1
[8] = tested on: Klebsiella pneumoniae; assay: Antibacterial activity against Klebsiella pneumoniae after 18 hrs; assay type: functional
[9] = tested on: Bacillus subtilis; assay: Antibacterial activity against Bacillus subtilis at 1 mg/mL after 18 hrs by disc diffusion assay; assay type: functional; details: read-out: IZ; method in brief: as §1
[10] = tested on: Brain; assay: Antioxidant activity in Wistar rat brain assessed as reduction in glutathione content; assay type: functional, tissue-based
Method in brief: (§2)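 Wistar rat brain was homogenised 1:40 (w/v) in 0.1 M phosphate buffer, pH 7.4, with 1 mM EDTA. Total glutathione (GSH + GSSG) and reduced GSH were assayed spectrophotometrically from optical density, using net rate against a standard-curve slope and intercept, times a dilution factor. Homogenate protein was measured by the Lowry method.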

[11] = tested on: Brain; assay: Antioxidant activity in Wistar rat brain assessed as catalase content; assay type: functional
[12] = tested on: Brain; assay: Antioxidant activity in Wistar rat brain assessed as glutathione content; assay type: functional; method in brief: as §2
[13] = tested on: Klebsiella pneumoniae; assay: Antibacterial activity against Klebsiella pneumoniae at 1 mg/mL after 18 hrs by disc diffusion assay; assay type: functional; details: read-out: IZ; method in brief: as §1
[14] = tested on: Staphylococcus aureus; assay: Antibacterial activity against Staphylococcus aureus at 1 mg/mL after 18 hrs by disc diffusion assay; assay type: functional; details: read-out: IZ; method in brief: as §1
[15] = tested on: Brain; assay: Antioxidant activity in Wistar rat brain assessed as superoxide dismutase content; assay type: functional
[16] = tested on: Bacillus subtilis; assay: Antibacterial activity against Bacillus subtilis after 18 hrs; assay type: functional
[17] = tested on: Escherichia coli; assay: Antibacterial activity against Escherichia coli after 18 hrs; assay type: functional
[18] = target: T1, Catalase (Rattus norvegicus, UniProt P04762); assay: Inhibition of catalase in Wistar rat brain
T1 sequence (P04762 whole entry): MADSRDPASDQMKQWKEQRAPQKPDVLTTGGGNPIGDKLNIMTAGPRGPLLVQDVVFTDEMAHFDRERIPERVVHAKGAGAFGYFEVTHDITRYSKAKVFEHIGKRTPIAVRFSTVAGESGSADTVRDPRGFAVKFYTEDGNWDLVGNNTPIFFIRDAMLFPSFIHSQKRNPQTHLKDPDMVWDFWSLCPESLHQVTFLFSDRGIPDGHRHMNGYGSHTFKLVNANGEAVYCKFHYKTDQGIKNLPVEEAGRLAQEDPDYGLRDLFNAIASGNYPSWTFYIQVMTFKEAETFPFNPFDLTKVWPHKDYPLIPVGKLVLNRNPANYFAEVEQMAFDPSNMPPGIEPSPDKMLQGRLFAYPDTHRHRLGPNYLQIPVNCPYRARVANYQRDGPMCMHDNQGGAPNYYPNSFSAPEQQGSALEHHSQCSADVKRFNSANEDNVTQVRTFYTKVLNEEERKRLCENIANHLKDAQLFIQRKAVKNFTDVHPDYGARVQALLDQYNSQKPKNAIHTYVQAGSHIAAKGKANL

[19] = tested on: Staphylococcus aureus; assay: Antibacterial activity against Staphylococcus aureus at 2 mg/mL after 18 hrs by disc diffusion assay; assay type: functional; details: read-out: IZ; method in brief: as §1
[20] = tested on: Escherichia coli; assay: Antibacterial activity against Escherichia coli at 2 mg/mL after 18 hrs by disc diffusion assay; assay type: functional; details: read-out: IZ; method in brief: as §1

| Structure (SMILES) | zone of inhibition at 1000 µg/mL [1] [mm] | EC50 [2] [µg/mL] | EC50 [3] [µg/mL] | Activity [4] [µg/mL] | MIC [5] [µg/mL] | zone of inhibition at 2000 µg/mL [6] [mm] | zone of inhibition at 2000 µg/mL [7] [mm] | MIC [8] [µg/mL] | zone of inhibition at 1000 µg/mL [9] [mm] | EC50 [10] [µg/mL] | Activity [11] [µg/mL] | Activity [12] [µg/mL] | zone of inhibition at 1000 µg/mL [13] [mm] | zone of inhibition at 1000 µg/mL [14] [mm] | Activity [15] [µg/mL] | MIC [16] [µg/mL] | MIC [17] [µg/mL] | EC50 [18] [µg/mL] | zone of inhibition at 2000 µg/mL [19] [mm] | zone of inhibition at 2000 µg/mL [20] [mm] |
| --- | --- | --- | --- | --- | --- | --- | --- | --- | --- | --- | --- | --- | --- | --- | --- | --- | --- | --- | --- | --- |
| COc1ccc2c3c1O[C@H]1C[C@@H](OP(=O)(Oc4ccc([N+](=O)[O-])cc4)OP(=O)(O)O)C=C[C@@]31CCN(C)C2 (stereo not given in full) | 2.42 | 2.69 (≈ 4.73 µM) | 3.33 (≈ 5.86 µM) | 72.2 | 0.76 (≈ 1.34 µM) | 3.78 | 5.45 | 0.28 (≈ 0.493 µM) | 2.05 | 2.15 (≈ 3.78 µM) | 287.38 | 4.22 | 1.88 | 2.38 | 29.55 | 0.19 (≈ 0.334 µM) | 0.46 (≈ 0.809 µM) | 2.92 (≈ 5.14 µM) | 4.56 | 4.97 |
| COc1ccc2c3c1O[C@H]1C[C@@H](OP(=O)(OP(=O)(O)O)N(CCCl)CCCl)C=C[C@@]31CCN(C)C2 (stereo not given in full) | 1.26 | 1.26 (≈ 2.21 µM) | 1.98 (≈ 3.47 µM) | 74.9 | 0.38 (≈ 0.665 µM) | 4.49 | 3.68 | 0.48 (≈ 0.84 µM) | 2.09 | 2.68 (≈ 4.69 µM) | 278.33 | 4.72 | 1.39 | 1.72 | 28.14 | 0.16 (≈ 0.28 µM) | 0.42 (≈ 0.735 µM) | 2.18 (≈ 3.82 µM) | 4.65 | 4.08 |
| COc1ccc2c3c1O[C@H]1C[C@@H](OP(=O)(NCCO)Oc4ccc([N+](=O)[O-])cc4)C=C[C@@]31CCN(C)C2 (stereo not given in full) | 1.62 | 2.57 (≈ 4.84 µM) | 2.81 (≈ 5.29 µM) | 72.5 | 0.81 (≈ 1.52 µM) | 4.16 | 5.44 | 0.42 (≈ 0.79 µM) | 1.53 | 1.08 (≈ 2.03 µM) | 284.32 | 4.72 | 2.43 | 1.59 | 29.37 | 0.21 (≈ 0.395 µM) | 0.44 (≈ 0.828 µM) | 4.94 (≈ 9.29 µM) | 3.94 | 4.44 |
| COc1ccc2c3c1O[C@H]1C[C@@H](OP(=O)(OCCO)Oc4ccc([N+](=O)[O-])cc4)C=C[C@@]31CCN(C)C2 (stereo not given in full) | 1.53 | 3.28 (≈ 6.16 µM) | 3.17 (≈ 5.95 µM) | 72.1 | 1.09 (≈ 2.05 µM) | 3.71 | 4.96 | 0.39 (≈ 0.732 µM) | 2.61 | 2.82 (≈ 5.3 µM) | 286.43 | 5.21 | 2.69 | 1.9 | 29.41 | 0.25 (≈ 0.469 µM) | 0.67 (≈ 1.26 µM) | 3.28 (≈ 6.16 µM) | 4.27 | 5.01 |
| COc1ccc2c3c1O[C@H]1C[C@@H](OP(=O)(NCCN)Oc4ccc([N+](=O)[O-])cc4)C=C[C@@]31CCN(C)C2 (stereo not given in full) | 1.02 | 1.91 (≈ 3.6 µM) | 1.99 (≈ 3.75 µM) | 75.9 | 0.75 (≈ 1.41 µM) | 4.91 | 6.11 | 0.38 (≈ 0.716 µM) | 1.93 | 1.89 (≈ 3.56 µM) | 295.92 | 5.06 | 2.78 | 1.84 | 29.73 | 0.15 (≈ 0.283 µM) | 0.62 (≈ 1.17 µM) | 1.81 (≈ 3.41 µM) | 5.09 | 3.73 |
| COc1ccc2c3c1O[C@H]1C[C@@H](O)C=C[C@@]31CCN(C)C2 [GALANTAMINE] | 1.47 | 3.84 (≈ 13.4 µM) | 4.93 (≈ 17.2 µM) | 70.7 | 1 (≈ 3.48 µM) | 2.25 | 2.21 | 0.62 (≈ 2.16 µM) | 1.65 | 4.21 (≈ 14.7 µM) | 283.44 | 4.69 | 1.83 | 1.39 | 29.37 | 0.18 (≈ 0.626 µM) | 0.7 (≈ 2.44 µM) | 5.06 (≈ 17.6 µM) | 2.66 | 2.02 |
| COc1ccc2c3c1O[C@H]1C[C@@H](OP(=O)(Oc4ccc([N+](=O)[O-])cc4)SCCO)C=C[C@@]31CCN(C)C2 (stereo not given in full) | 3.62 | 1.55 (≈ 2.83 µM) | 2.64 (≈ 4.81 µM) | 72.8 | 0.29 (≈ 0.529 µM) | 3.06 | 5.01 | 0.36 (≈ 0.656 µM) | 1.81 | 1.49 (≈ 2.72 µM) | 288.58 | 4.77 | 2.36 | 2.5 | 29.69 | 0.1 (≈ 0.182 µM) | 0.34 (≈ 0.62 µM) | 4.25 (≈ 7.75 µM) | 4.91 | 4.38 |
